The test system of assay [1] is Saccharomyces cerevisiae. The assay can be described thus: Inhibition of global histone H3 acetylation in Saccharomyces cerevisiae gcn5delta mutant at 0.8 mM after 24 hrs at 28 degC by hybridization assay. The class given is functional, organism-based.
Assay [2] concerns Saccharomyces cerevisiae. Kind of assay: Growth inhibition of Saccharomyces cerevisiae gcn5delta mutant at 0.2 to 1 mM after 48 hrs at 28 degC by growth spot assay. Type of assay: functional, organism-based. A digest of the protocol:
(§1)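 Exponentially growing yeast cells at 0.2 OD/mL were serially diluted 1/5. They were spotted on solid YEPD (2% agar) containing 1% DMSO, with compound added from a 100 mM DMSO stock at increasing concentrations. Plates were incubated at 28 °C. Each mutant was compared with its isogenic wild type (S288c, YMK986 or SB819).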

The test system of assay [3] is Saccharomyces cerevisiae. The assay can be described thus: Inhibition of histone H3 acetylation at H3-AcK14 site in Saccharomyces cerevisiae gcn5delta mutant at 0.8 mM after 24 hrs at 28 degC by hybridization assay. The class given is functional, organism-based.
Assay [4] concerns Saccharomyces cerevisiae. Kind of assay: Inhibition of histone H3 acetylation at H3-AcK14 site in wild type Saccharomyces cerevisiae S288C at 0.8 mM after 24 hrs at 28 degC by hybridization assay. The class given is functional, organism-based. In short, it runs like this:
(§2)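 Wild-type S288c yeast grown 24 h at 28 °C in YEPD with 1% DMSO, with or without compound added to the medium. Bulk proteins were extracted by an alkaline protocol, run on 15% SDS-PAGE and blotted. Blots were probed for acetylated H3, H4 and H3-K14Ac, with ECL detection. Signals were normalized to Ada2p and quantified densitometrically.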

Assay [5] concerns Saccharomyces cerevisiae. Kind of assay: Growth inhibition of Saccharomyces cerevisiae gcn5E173H mutant at 0.2 to 1 mM after 48 hrs at 28 degC by growth spot assay. Type of assay: functional, organism-based. In short, it runs like this: as §1
The target in assay [6] is Histone acetyltransferase KAT2A (Homo sapiens) (UniProt Q92830). The assay can be described thus: Inhibition of human recombinant Gcn5 assessed as reduction in acetylated histone H3 level at 0.8 mM by Western blot analysis in presence of increased concentration of acetyl-CoA.
Chain of Histone acetyltransferase KAT2A (Homo sapiens) (Q92830 2-837 limits assumed): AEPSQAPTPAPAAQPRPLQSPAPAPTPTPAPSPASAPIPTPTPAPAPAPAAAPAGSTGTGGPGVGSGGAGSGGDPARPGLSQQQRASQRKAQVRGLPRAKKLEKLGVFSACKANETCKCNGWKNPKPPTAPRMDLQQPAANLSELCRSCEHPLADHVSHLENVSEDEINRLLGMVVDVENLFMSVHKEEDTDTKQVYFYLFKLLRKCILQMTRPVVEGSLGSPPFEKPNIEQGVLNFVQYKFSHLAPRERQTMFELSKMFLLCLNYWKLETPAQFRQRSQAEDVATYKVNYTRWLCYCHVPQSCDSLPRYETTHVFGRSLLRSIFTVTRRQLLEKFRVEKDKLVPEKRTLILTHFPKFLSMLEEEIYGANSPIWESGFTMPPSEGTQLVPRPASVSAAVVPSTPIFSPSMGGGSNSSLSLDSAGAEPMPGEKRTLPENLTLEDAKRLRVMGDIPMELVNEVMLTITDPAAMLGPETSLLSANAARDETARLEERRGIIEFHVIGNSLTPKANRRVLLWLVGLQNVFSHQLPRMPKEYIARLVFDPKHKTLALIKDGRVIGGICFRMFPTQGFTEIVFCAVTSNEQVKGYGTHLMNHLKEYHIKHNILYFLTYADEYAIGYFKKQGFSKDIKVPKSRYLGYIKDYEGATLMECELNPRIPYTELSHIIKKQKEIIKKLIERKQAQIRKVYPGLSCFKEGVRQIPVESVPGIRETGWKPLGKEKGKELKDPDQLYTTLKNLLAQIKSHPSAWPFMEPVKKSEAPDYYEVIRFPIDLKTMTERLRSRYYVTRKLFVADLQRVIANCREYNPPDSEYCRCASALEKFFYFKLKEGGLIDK
The test system of assay [7] is Saccharomyces cerevisiae. The assay can be described thus: Growth inhibition of wild type wild type Saccharomyces cerevisiae SB819 at 0.2 to 1 mM after 48 hrs at 28 degC by growth spot assay. The class given is functional, organism-based. A digest of the protocol: as §1
In assay [8] the test system is Saccharomyces cerevisiae. The assay can be described thus: Growth inhibition of Saccharomyces cerevisiae SB0-deltabr mutant at 0.2 to 1 mM after 48 hrs at 28 degC by growth spot assay. The class given is functional, organism-based. In short, it runs like this: as §1
In assay [9] the target is Histone acetyltransferase KAT2A (Homo sapiens) (UniProt Q92830). The assay can be described thus: Inhibition of human recombinant Gcn5 assessed as reduction in acetylated histone H3 level at 0.8 mM by Western blot analysis in presence of 200 ng histone H3. A digest of the protocol:
(§3)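 Tube reaction of human recombinant Gcn5 (50 ng) with 1 mM acetyl-CoA and histone H3 (100 or 200 ng). Buffer: 50 mM Tris-HCl pH 8.0, 0.1 mM EDTA, 50 mM KCl, 1 mM DTT, 5% glycerol. Incubated 1 h at 28 °C with or without compound, then 15% SDS-PAGE and blotting. Blots were probed serially with anti-acetyl-lysine and anti-acetyl-H3 antibodies.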

Assay [10] has the same target. Kind of assay: Inhibition of human recombinant Gcn5 assessed as reduction in acetylated histone H3 level at 0.8 mM by Western blot analysis. In short, it runs like this: as §3
Assay [11] deals with Saccharomyces cerevisiae. Kind of assay: Reduction of global histone H4 acetylation in wild type Saccharomyces cerevisiae S288C at 0.8 mM after 24 hrs at 28 degC by hybridization assay. Type of assay: functional, organism-based. A digest of the protocol:
as §2

In assay [12] the test system is Saccharomyces cerevisiae. The assay can be described thus: Decrease in global histone H3 acetylation in wild type Saccharomyces cerevisiae S288C at 0.8 mM after 24 hrs at 28 degC by hybridization assay. Type of assay: functional. Set-up: scale not given: the % may be the effect or the level left. In short, it runs like this: as §2
In assay [13] the target is Histone acetyltransferase KAT2A (Homo sapiens) (UniProt Q92830). The assay can be described thus: Inhibition of human recombinant Gcn5 assessed as reduction in acetylated histone H3 level at 0.2 mM by Western blot analysis in presence of histone H3. A digest of the protocol: as §3
The target is the same in assay [14]. Kind of assay: Inhibition of human recombinant Gcn5 assessed as reduction in acetylated histone H3 level at 0.2 mM by Western blot analysis. A digest of the protocol:
as §3

Calls of active or inactive are those of the source. The calls are words filed in the database; no cut-off is given here.

As for `Clc1ccc(-c2csc(NN=C3CCCC3)n2)cc1`, the result (in the assay with Saccharomyces cerevisiae [1]; with Saccharomyces cerevisiae [2]; with Saccharomyces cerevisiae [3]; in the assay on Saccharomyces cerevisiae [4]; in the assay with Saccharomyces cerevisiae [5]; in [6]) was Active. For the same compound, the result in [10] was Active. Besides, the result (with Saccharomyces cerevisiae [7]; in the assay with Saccharomyces cerevisiae [8]; in assay [9]; with Saccharomyces cerevisiae [11]) was inactive. Besides, the Activity with Saccharomyces cerevisiae [12] came out at 30%.

Consider `C=CC/C=C\C/C=C\CCCCCCCc1cccc(O)c1C(=O)O`, for which the outcome in [13] and in [14] was Active.

The record behind these values is ChEMBL document CHEMBL1139367, “A novel histone acetyltransferase inhibitor modulating Gcn5 network: cyclopentylidene-[4-(4'-chlorophenyl)thiazol-2-yl)hydrazone” (2009).
